Results as given in ChEMBL document CHEMBL3091281, “Neuroprotective benzyl benzoate glycosides from Disporum viridescens roots in HT22 hippocampal neuronal cells” (J Nat Prod, 2013).
Activity calls are given as the source filed them. The calls are words filed in the database; no cut-off is given here.

Tests used:
[1] = test system: HT-22; assay: Neuroprotective activity against L-glutamate-induced neurotoxicity in mouse HT22 cells assessed as GSH/GSSG ratio at 100 uM incubated 1 hr prior to L-glutamate-challenge measured after 12 hrs (reference value: 1.105 +/- 0.112); format: functional
[2] = test system: HT-22; assay: Neuroprotective activity against L-glutamate-induced neurotoxicity in mouse HT22 cells assessed as SOD activity at 10 uM incubated 1 hr prior to L-glutamate-challenge measured after 12 hrs by xanthine-xanthine oxidase reaction (reference value: 16.10 +/- 0.54 U/mg protein); format: functional
[3] = test system: HT-22; assay: Antioxidant activity in mouse HT22 cells assessed as HO-1 protein expression after 0.5 to 12 hrs by Western blotting analysis; format: functional, cell-based
Outline: (§1)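 HT22 cells treated 30 min (kinases) or 12 h (HO-1) at stated concentrations or times; lysed in RIPA with protease and phosphatase inhibitors, 30 μg protein on 10% SDS-PAGE, PVDF transfer, overnight 4 °C primary antibodies (HO-1, ERK/p-ERK, JNK/p-JNK, p38/p-p38, β-actin), ECL detection.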

[4] = test system: HT-22; assay: Neuroprotective activity in mouse HT22 cells assessed as HO-1 protein expression at 100 uM by Western blotting analysis in presence of SB203580; format: functional, cell-based; outline: as §1
[5] = target: MAP kinase p38 (Mus musculus) (UniProt P47811+O08911+Q9WUI1+Q9Z1B7); assay: Induction of p38 phosphorylation in mouse HT22 cells at 100 uM after 0.5 to 12 hrs by Western blotting analysis; format: cell-based; details: HT-22; outline: as §1
[6] = test system: HT-22; assay: Induction of JNK phosphorylation in mouse HT22 cells at 100 uM after 0.5 to 12 hrs by Western blotting analysis; format: cell-based; outline: as §1
[7] = test system: HT-22; assay: Neuroprotective activity against L-glutamate-induced neurotoxicity in mouse HT22 cells assessed as cell viability at 100 uM incubated 1 hr prior to L-glutamate-challenge measured after 12 hrs by MTT assay in presence of SnPP; format: functional, cell-based
Outline: (§2)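 Mouse hippocampal HT22 cells seeded at 3 × 10^4 per well in DMEM, pretreated 1 h with compound in DMSO (0.1% final), then exposed to 5 mM L-glutamate; viability by MTT after further 12 h.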

[8] = test system: HT-22; assay: Neuroprotective activity against L-glutamate-induced neurotoxicity in mouse HT22 cells assessed as GSH/GSSG ratio incubated 1 hr prior to L-glutamate-challenge measured after 12 hrs; format: functional, cell-based
[9] = test system: HT-22; assay: Neuroprotective activity against L-glutamate-induced neurotoxicity in mouse HT22 cells assessed as GSH/GSSG ratio at 10 uM incubated 1 hr prior to L-glutamate-challenge measured after 12 hrs (reference value: 1.105 +/- 0.112); format: functional
[10] = test system: HT-22; assay: Antioxidant activity in mouse HT22 cells assessed as HO-1 protein expression at 100 uM after 6 to 18 hrs by Western blotting analysis; format: functional, cell-based; outline: as §1
[11] = test system: HT-22; assay: Neuroprotective activity against L-glutamate-induced neurotoxicity in mouse HT22 cells assessed as GSH/GSSG ratio at 50 uM incubated 1 hr prior to L-glutamate-challenge measured after 12 hrs (reference value: 1.105 +/- 0.112); format: functional
[12] = test system: HT-22; assay: Induction of ERK phosphorylation in mouse HT22 cells at 100 uM after 0.5 to 12 hrs by Western blotting analysis; format: cell-based; outline: as §1
[13] = test system: HT-22; assay: Neuroprotective activity against L-glutamate-induced neurotoxicity in mouse HT22 cells assessed as SOD activity at 50 uM incubated 1 hr prior to L-glutamate-challenge measured after 12 hrs by xanthine-xanthine oxidase reaction (reference value: 16.10 +/- 0.54 U/mg protein); format: functional
[14] = test system: HT-22; assay: Neuroprotective activity against L-glutamate-induced neurotoxicity in mouse HT22 cells assessed as SOD activity at 100 uM incubated 1 hr prior to L-glutamate-challenge measured after 12 hrs by xanthine-xanthine oxidase reaction (reference value: 16.10 +/- 0.54 U/mg protein); format: functional
[15] = test system: HT-22; assay: Neuroprotective activity against L-glutamate-induced neurotoxicity in mouse HT22 cells assessed as GR activity at 100 uM incubated 1 hr prior to L-glutamate-challenge measured after 12 hrs (reference value: 0.94 +/- 0.19 mU/mg protein); format: functional
[16] = test system: HT-22; assay: Neuroprotective activity against L-glutamate-induced neurotoxicity in mouse HT22 cells assessed as cell viability at 10 to 100 uM incubated 1 hr prior to L-glutamate-challenge measured after 12 hrs by MTT assay; format: functional, cell-based; outline: as §2
[17] = test system: HT-22; assay: Neuroprotective activity against L-glutamate-induced neurotoxicity in mouse HT22 cells assessed as GR activity at 10 uM incubated 1 hr prior to L-glutamate-challenge measured after 12 hrs (reference value: 0.94 +/- 0.19 mU/mg protein); format: functional
[18] = test system: HT-22; assay: Neuroprotective activity against L-glutamate-induced neurotoxicity in mouse HT22 cells assessed as GSH-Px activity at 10 uM incubated 1 hr prior to L-glutamate-challenge measured after 12 hrs (reference value: 0.036 +/- 0.001 mU/mg protein); format: functional
[19] = test system: HT-22; assay: Neuroprotective activity against L-glutamate-induced neurotoxicity in mouse HT22 cells assessed as GR activity at 50 uM incubated 1 hr prior to L-glutamate-challenge measured after 12 hrs (reference value: 0.94 +/- 0.19 mU/mg protein); format: functional
[20] = test system: HT-22; assay: Neuroprotective activity in mouse HT22 cells assessed as HO-1 protein expression at 100 uM by Western blotting analysis in presence of PD98059; format: functional, cell-based; outline: as §1
[21] = test system: HT-22; assay: Antioxidant activity in mouse HT22 cells assessed as HO-1 protein expression at 100 uM by Western blotting analysis; format: functional, cell-based; details: TDE = time-dependent effect; outline: as §1
[22] = test system: HT-22; assay: Neuroprotective activity against L-glutamate-induced neurotoxicity in mouse HT22 cells assessed as GSH-Px activity at 50 uM incubated 1 hr prior to L-glutamate-challenge measured after 12 hrs (reference value: 0.036 +/- 0.001 mU/mg protein); format: functional
[23] = test system: BV-2 (Mus musculus); assay: Antiinflammatory activity in mouse BV2 cells assessed as inhibition of LPS-stimulated NO production at 10 to 100 uM by Griess assay
[24] = test system: HT-22; assay: Neuroprotective activity against L-glutamate-induced neurotoxicity in mouse HT22 cells assessed as GSH-Px activity at 100 uM incubated 1 hr prior to L-glutamate-challenge measured after 12 hrs (reference value: 0.036 +/- 0.001 mU/mg protein); format: functional
[25] = test system: HT-22; assay: Neuroprotective activity in mouse HT22 cells assessed as HO-1 protein expression at 100 uM by Western blotting analysis in presence of SP600125; format: functional, cell-based; outline: as §1
[26] = test system: BV-2 (Mus musculus); assay: Cytotoxicity against mouse BV2 cells
[27] = test system: HT-22; assay: Cytotoxicity against mouse HT22 cells; format: cell-based
Outline: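 MTT viability assay in BV2 and HT22 cells, compounds tested without glutamate.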

COc1c(O)ccc(O[C@@H]2O[C@@H](C)[C@H](OC(C)=O)[C@@H](O)[C@H]2O)c1C(=O)OCc1ccccc1O[C@@H]1O[C@H](CO)[C@@H](O)[C@H](O)[C@H]1O
Ratio [1]: 2.824 | Activity [2]: 29.78 U/mg | Activity [3]: Dose-dependent effect | Activity [4]: Active | Activity [5]: inactive | Activity [6]: inactive | Activity [7]: inactive | Activity [8]: Dose-dependent effect | Ratio [9]: 1.594 | Activity [10]: Active | Ratio [11]: 2.3 | Activity [12]: Active | Activity [13]: 29.05 U/mg | Activity [14]: 30.71 U/mg | Activity [15]: 1.14 mU/mg | Activity [16]: Active | Activity [17]: 0.72 mU/mg | Activity [18]: 0.056 mU/mg | Activity [19]: 0.9 mU/mg | Activity [20]: inactive | Activity [21]: tde | Activity [22]: 0.055 mU/mg | Activity [23]: Active | Activity [24]: 0.059 mU/mg | Activity [25]: Active | Activity [26]: Toxic | Activity [27]: Toxic

COc1c(O)ccc(O[C@@H]2O[C@@H](C)[C@H](O)[C@@H](O)[C@H]2O)c1C(=O)OCc1ccccc1O[C@@H]1O[C@H](CO)[C@@H](O)[C@H](O)[C@H]1O
Activity [16]: Active | Activity [23]: Active | Activity [26]: Toxic | Activity [27]: Toxic

COc1ccc(O[C@@H]2O[C@@H](C)[C@H](O)[C@@H](O)[C@H]2O)c(C(=O)OCc2ccccc2O[C@@H]2O[C@H](CO)[C@@H](O)[C@H](O)[C@H]2O)c1O
Activity [16]: Active | Activity [23]: Active | Activity [26]: Toxic | Activity [27]: Toxic

O=C(OCc1ccccc1O[C@@H]1O[C@H](CO)[C@@H](O)[C@H](O)[C@H]1O)c1c(O)cccc1O[C@@H]1O[C@H](CO)[C@@H](O)[C@H](O)[C@H]1O
Activity [23]: Active | Activity [26]: Toxic | Activity [27]: Toxic

COc1c(O)ccc(O[C@@H]2O[C@@H](C)[C@H](O)[C@@H](O)[C@H]2O)c1C(=O)OCc1ccccc1O[C@@H]1O[C@@H](C)[C@H](O)[C@@H](O)[C@H]1O
Activity [16]: Active | Activity [23]: Active | Activity [26]: Toxic | Activity [27]: Toxic

C[C@@H]1O[C@@H](Oc2ccc(O)c(O)c2C(=O)OCc2ccccc2O[C@@H]2O[C@H](CO)[C@@H](O)[C@H](O)[C@H]2O)[C@H](O)[C@H](O)[C@H]1O
Activity [23]: Active | Activity [26]: Toxic | Activity [27]: Toxic
